The results in this text go back to ChEMBL document CHEMBL1153333, “Structure-activity relationship studies of curcumin analogues” (Bioorg Med Chem Lett, 2009).

One experiment deals with PC-3. Kind of experiment: Antiproliferative activity against human PC3 cells after 72 hrs by MTT assay. The class given is functional, cell-based. As to conditions: PC-3, 72 h. On the technique in general: Tetrazolium dyes change colour on reduction, which living cells bring about.
For experiment [1], the system named is LNCaP. Nature of the experiment: Antiproliferative activity against human LNCAP cells after 72 hrs by MTT assay. The class given is functional, cell-based.
Experiment [2] concerns MCF7. Kind of experiment: Antiproliferative activity against human MCF7 cells after 72 hrs by MTT assay. It counts as functional, cell-based. As to conditions: MCF7, 72 h.
Experiment [3] deals with MDA-MB-231. Nature of the experiment: Antiproliferative activity against human MDA-MB-231 cells after 72 hrs by MTT assay. The class given is functional, cell-based. As to conditions: MDA-MB-231, 72 h.
A short description of experiment [4]: Antiproliferative activity against human MCF10A cells after 72 hrs by MTT assay. The class given is cell-based. As to conditions: MCF-10A. A digest of the protocol: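 Spontaneously immortalized, non-malignant human mammary epithelial MCF-10A cells were exposed to compounds for 72 h. Viability was read by MTT assay, and IC50 was taken from that read-out.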

In another experiment the test system is MCF-10A. Kind of experiment: Ratio of IC50 for human MCF10A cells to IC50 for human PC3 cells. A digest of the protocol: (§1)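 Selectivity ratio is the IC50 on non-malignant MCF-10A cells divided by the IC50 on the cancer cell line.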
Experiment [5] concerns LNCaP. Kind of experiment: Ratio of IC50 for human MCF10A cells to IC50 for human LNCAP cells. A digest of the protocol:
as §1

The subject of experiment [6] is MCF7. Nature of the experiment: Ratio of IC50 for human MCF10A cells to IC50 for human MCF7 cells. A digest of the protocol: as §1
The subject of experiment [7] is MDA-MB-231. Nature of the experiment: Ratio of IC50 for human MCF10A cells to IC50 for human MDA-MB-231 cells. A digest of the protocol: as §1

The structures appear in SMILES notation. Bounds are passed on as bounds.

On to `COc1cc(/C=C/C(=O)/C=C/c2ccc(O)c(OC)c2)ccc1O`, for which the concentration for half-maximal inhibition (IC50) in the experiment on PC-3 was determined as 3.9 µM; with LNCaP [1] it was 2.7 µM; in the experiment on MCF7 [2] it was 2.4 µM; with MDA-MB-231 [3], 2.8 µM.

Take `O=C(/C=C/c1ccc(O)cc1)/C=C/c1ccc(O)cc1`: the IC50 was 9.5 µM with PC-3, 5.8 µM in the experiment with LNCaP [1], 6.9 µM in the experiment with MCF7 [2] and 3.9 µM in the experiment with MDA-MB-231 [3].

Take `COc1ccc(/C=C/C(=O)/C=C(O)/C=C/c2ccc(OC)c(O)c2)cc1O`: the concentration for half-maximal inhibition (IC50) in the experiment on PC-3, in the experiment on LNCaP [1], in the experiment on MCF7 [2] and in the experiment with MDA-MB-231 [3] was above 40 µM in each case.

Take `COc1ccc(/C=C/C(=O)/C=C/c2ccc(OC)c(OC)c2)cc1OC`: the concentration for half-maximal inhibition (IC50) came to 2.9 µM with PC-3, 2.2 µM in the experiment with LNCaP [1], 2.5 µM with MCF7 [2] and 1.6 µM in the experiment on MDA-MB-231 [3].

On to `COc1cc(/C=C/c2cc(/C=C/c3ccc(O)c(OC)c3)n(C)n2)ccc1O`, for which the 50% inhibitory concentration (IC50) in the experiment with PC-3 was found to be 16.2 µM; in the experiment with LNCaP [1], 12.1 µM; in the experiment with MCF7 [2] it was 15.8 µM; with MDA-MB-231 [3] it was 20.4 µM.

On to `COc1cc(OC)c(/C=C/C(=O)/C=C/c2c(OC)cc(OC)cc2OC)c(OC)c1`, for which the IC50 was 2.1 µM with PC-3; 0.5 µM with LNCaP [1]; 0.4 µM with MCF7 [2]; 0.6 µM in the experiment with MDA-MB-231 [3]; above 50 µM in [4]. For the same compound, the “Ratio IC50” value with MCF-10A, with LNCaP [5], in the experiment with MCF7 [6] and in the experiment with MDA-MB-231 [7] was 25 throughout.

With `COc1cccc(/C=C/C(=O)/C=C(O)/C=C/c2cccc(OC)c2)c1`, the IC50 in the experiment with PC-3 amounted to 40 µM; in the experiment on LNCaP [1] it was 34.7 µM; in the experiment with MCF7 [2] it was 25.9 µM; in the experiment with MDA-MB-231 [3], 31.9 µM.

For the compound `COc1cc(/C=C/C(=O)/C=C/c2cc(OC)c(O)c(OC)c2)cc(OC)c1O`, the half-maximal inhibitory concentration (IC50) is 3.6 µM with PC-3, 2.5 µM in the experiment with LNCaP [1], 1.7 µM in the experiment with MCF7 [2] and 2.7 µM in the experiment with MDA-MB-231 [3].

As for `NS(=O)(=O)Oc1ccc(/C=C/C(=O)/C=C/c2ccc(OS(N)(=O)=O)cc2)cc1`, the IC50 in the experiment with PC-3 was 5.1 µM; with LNCaP [1], 5.1 µM; with MCF7 [2], 3.5 µM; with MDA-MB-231 [3] it was 4.2 µM.

`COc1cc(/C=C/C(O)=C/C(=O)/C=C/c2ccc(OS(N)(=O)=O)c(OC)c2)ccc1O`: the IC50 was 19.3 µM with PC-3, 20 µM in the experiment on LNCaP [1], 15.1 µM in the experiment with MCF7 [2] and 14.3 µM in the experiment on MDA-MB-231 [3].

For `COc1cc(/C=C/C(=O)/C=C(O)/C=C/c2cc(OC)c(OS(N)(=O)=O)c(OC)c2)cc(OC)c1OS(N)(=O)=O`, the half-inhibitory concentration (IC50) worked out at 13.1 µM in the experiment with PC-3, 10.4 µM in the experiment with LNCaP [1], 4.7 µM in the experiment on MCF7 [2] and 5.5 µM with MDA-MB-231 [3].

For the compound `COc1ccc(/C=C/C(=O)/C=C(O)/C=C/c2ccc(OC)c(OS(N)(=O)=O)c2)cc1OS(N)(=O)=O`, the IC50 in the experiment with PC-3 came out at 7.4 µM; in the experiment with LNCaP [1], 7.7 µM; in the experiment on MCF7 [2], 5.5 µM; in the experiment with MDA-MB-231 [3] it was 6.5 µM.

With `COc1cc(/C=C/C(=O)/C=C(O)/C=C/c2ccc(OS(N)(=O)=O)c(OC)c2)ccc1OS(N)(=O)=O`, the IC50 came to 7.5 µM with PC-3, 5.9 µM in the experiment with LNCaP [1], 5.5 µM with MCF7 [2] and 3.1 µM with MDA-MB-231 [3].

Consider `CC(=O)Oc1ccc(/C=C/C(=O)/C=C(O)/C=C/c2ccc(OC(C)=O)c(OC(C)=O)c2)cc1OC(C)=O`, for which the 50% inhibitory concentration (IC50) in the experiment on PC-3 was found to be 12.9 µM; in the experiment on LNCaP [1] it was 20.2 µM; in the experiment with MCF7 [2], 17.8 µM; with MDA-MB-231 [3] it was 12.3 µM.

For `COc1ccc(/C=C/C(=O)/C=C/c2ccc(OC)c(O)c2)cc1O`, the IC50 in the experiment with PC-3 was determined as 5.9 µM; in the experiment with LNCaP [1] it was 2.6 µM; with MCF7 [2], 2.9 µM; in the experiment with MDA-MB-231 [3], 3.1 µM.

For the compound `COc1cc(OC)c(OC)cc1/C=C/C(=O)/C=C/c1cc(OC)c(OC)cc1OC`, the half-inhibitory concentration (IC50) in the experiment with PC-3 is 4.6 µM; with LNCaP [1], 1.7 µM; with MCF7 [2], 2.4 µM; with MDA-MB-231 [3] it was 2.4 µM; in experiment [4], above 50 µM. The “Ratio IC50” value with MCF-10A, with LNCaP [5], in the experiment with MCF7 [6] and in the experiment with MDA-MB-231 [7] was “>=5” throughout.

As to `COc1cc(/C=C/C(=O)/C=C/c2ccc(OS(N)(=O)=O)c(OC)c2)ccc1OS(N)(=O)=O`, the half-inhibitory concentration (IC50) with PC-3 worked out at 6.1 µM; in the experiment on LNCaP [1] it was 2.4 µM; in the experiment with MCF7 [2], 6.6 µM; in the experiment on MDA-MB-231 [3], 1.7 µM.

Consider `COc1cc(/C=C/C(=O)/C=C/c2cc(OC)c(OS(N)(=O)=O)c(OC)c2)cc(OC)c1OS(N)(=O)=O`, for which the half-maximal inhibitory concentration (IC50) was 2.4 µM in the experiment with PC-3, 1.9 µM with LNCaP [1], 1.5 µM in the experiment on MCF7 [2] and 0.6 µM in the experiment with MDA-MB-231 [3].

Turning to `COc1cc(/C=C/C(=O)/C=C/c2cc(OC)cc(OC)c2)cc(OC)c1`, the IC50 in the experiment on PC-3 is 2.5 µM; in the experiment with LNCaP [1], 2.1 µM; with MCF7 [2], 2.7 µM; in the experiment on MDA-MB-231 [3], 1.5 µM; in [4], above 50 µM. The “Ratio IC50” value in the experiment with MCF-10A, in the experiment on LNCaP [5], in the experiment with MCF7 [6] and with MDA-MB-231 [7] was “>=5” throughout.

In the case of `O=C(/C=C/c1ccc(O)cc1)CC(=O)/C=C/c1ccc(O)cc1` [BISDEMETHOXYCURCUMIN], the IC50 with PC-3 was 27.3 µM; in the experiment on LNCaP [1], 19.7 µM; with MCF7 [2], 24.3 µM; with MDA-MB-231 [3], 21.9 µM.

Turning to `COc1cc(/C=C/c2cc(/C=C/c3ccc(O)c(OC)c3)[nH]n2)ccc1O` [CURCUMIN PYRAZOLE], the concentration for half-maximal inhibition (IC50) is 5.6 µM with PC-3; 3.4 µM in the experiment on LNCaP [1]; 5.9 µM in the experiment with MCF7 [2]; 6.6 µM in the experiment on MDA-MB-231 [3]; above 50 µM in experiment [4]. Further, the “Ratio IC50” value in the experiment on MCF-10A, in the experiment with LNCaP [5], with MCF7 [6] and with MDA-MB-231 [7] was “>=5” in each case.

With `COc1cc(/C=C/C(=O)CC(=O)/C=C/c2ccc(O)c(OC)c2)ccc1O` [CURCUMIN], the IC50 in the experiment with PC-3 is 19.8 µM; with LNCaP [1], 19.6 µM; in the experiment with MCF7 [2], 21.5 µM; in the experiment on MDA-MB-231 [3], 25.6 µM; in experiment [4] it was 30.1 µM.

For `COc1ccc(/C=C/C(=O)/C=C(O)/C=C/c2ccc(OC)c(OC)c2)cc1OC` [DIMETHYLCURCUMIN], the concentration for half-maximal inhibition (IC50) in the experiment on PC-3 came out at 5.9 µM; in the experiment with LNCaP [1], 3.9 µM; in the experiment with MCF7 [2], 5.4 µM; in the experiment on MDA-MB-231 [3], 4.9 µM; in [4], 31.5 µM.

Consider `COc1cc(/C=C/C(O)=C/C(=O)/C=C/c2ccc(OC)c(OC)c2)ccc1O` [METHYLCURCUMIN], for which the concentration for half-maximal inhibition (IC50) came out at 20.9 µM in the experiment with PC-3, 6.8 µM in the experiment with LNCaP [1], 15.4 µM in the experiment with MCF7 [2] and 7.2 µM with MDA-MB-231 [3].

For orientation: IC50 means the point on the concentration scale where inhibition reaches its midpoint. High values mean weaker potency, low ones greater potency.
